ChEMBL document CHEMBL1151723, “Antiplasmodial alkaloids from Desmos rostrata” (J Nat Prod, 2008)

Columns and labels:
KB = experiment: Cytotoxicity against human KB cells after 72 hrs by neutral red staining; type: functional, cell-based
Method in brief: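 Human nasopharynx carcinoma KB cells (3 × 10^3 cells/mL) in D-MEM with 10% FCS, 2 mM L-glutamine, penicillin G, streptomycin, gentamicin. Compound stocks in DMSO/H2O (1:9). Exposure 72 h at 37 °C, air/CO2 95:5; growth read colorimetrically by neutral red uptake of living cells, relative to untreated cells.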

Plasmodium falciparum = experiment: Antiplasmodial activity against Plasmodium falciparum FcB1 as [3H]hypoxanthine uptake after 24 hrs; type: functional, organism-based
Method in brief: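 Chloroquine-resistant FcB1/Colombia P. falciparum, asynchronous cultures at 1% parasitemia, 1.5% final hematocrit. Compounds taken from 10 µg/mL DMSO solution, diluted in culture medium; 24 h at 37 °C in candle jar, then 0.5 µCi [3H]hypoxanthine per well, further 24 h. Freeze-thaw, harvest onto glass fibre filters, scintillation count; inhibition vs same-plate untreated control; IC50 by Desjardins method.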

SMILES | IC50 (KB) | IC50 (Plasmodium falciparum)
COc1cc2c(cc1O)CC[N+]1([O-])Cc3cc(OC)c(OC)cc3C[C@@H]21 (stereo partly drawn) | > 28 µM | 4.2 µM
COc1ccc2c(c1OC)C[C@H]1NCCc3c(OC)c4c(c-2c31)OCO4 [DESMOROSTRATINE] | 2.4 µM | 3.6 µM
COc1cc2c(cc1O)CCN1Cc3cc(OC)c(OC)cc3C[C@@H]21 [DISCRETINE] | > 29 µM | 1.6 µM
CC(=O)O[C@@]12CO[C@@H]1C[C@H](O)[C@@]1(C)C(=O)[C@H](O)C3=C(C)[C@@H](OC(=O)[C@H](O)[C@@H](NC(=O)OC(C)(C)C)c4ccccc4)C[C@@](O)([C@@H](OC(=O)c4ccccc4)[C@H]21)C3(C)C [DOCETAXEL] | 0.0002 µM | 
COc1cc2c(cc1O)CC[n+]1cc3cc(OC)c(OC)cc3cc1-2 [DEHYDRODISCRETINE] | > 29 µM | 0.9 µM
COc1cc2c(cc1OC)-c1c(OC)c(O)cc3c1[C@H](C2)N(C)CC3 [PREDICENTRINE] | > 29 µM | 27.8 µM
COc1c(O)cc2c3c(cc4ccccc4c13)NC2=O [ARISTOLACTAM AII] | > 37 µM | > 37 µM
